Results gathered from unrelated publications.
Compare with care: the assays were run in different laboratories.
Target: Serine/threonine-protein kinase PAK 1 (PAK1, Homo sapiens, UniProt Q13153)

Compound	effect on	mode	method	concentration	measurement	value
O=C1CCc2cc(Nc3cc(OC4CCOCC4)c([N+](=O)[O-])cc3Cl)ccc2N1	cell-free assay		competition with immobilised ligand	1 µM	remaining binding	88%
O=S(=O)(Nc1cc(Sc2ncn[nH]2)c(O)c2ccccc12)c1ccc(-c2ccccc2)cc1	enzyme activity	inhibitor		1 µM	remaining activity	≥ 75%
CC(C)(O)[C@H]1CC[C@H](Nc2ccc3ncc(-c4cccc(C(F)(F)F)c4)n3n2)CC1	enzyme activity	inhibitor		1 µM	remaining activity	92.7%
CS(=O)(=O)NCC[C@H](NC(=O)c1cncc2c1cnn2-c1ccc(F)cc1)c1ccnc(S(C)(=O)=O)c1	cell-free assay		competition with immobilised ligand	1 µM	remaining binding	88%
CN(C)C1CCN(CC#Cc2nn(C3CCCC3)c3nc(NCc4ccccc4)ncc23)C1 (stereo not shown)	enzyme activity	inhibitor	FRET	1 µM	inhibition	4%
O=C1NC(=O)c2cc(Nc3ccc(F)cc3)c(Nc3ccc(F)cc3)cc21	cell-free assay			0.5 µM	remaining signal	95.5%
CC(=O)C1=C(C)N(c2cccc(C(F)(F)F)c2)C(=O)N[C@@H]1c1ccc(C#N)nc1	cell-free assay		competition with immobilised ligand	1 µM	remaining binding	91.2%
O=C(Nc1cnn(-c2csc(C(=O)NC3COC3)c2)c1)Nc1ccccc1Cl	enzyme activity	inhibitor		5 µM	remaining activity	106%
COc1ccc2c(c1)O[C@H](c1ccc(OC)c(OC)c1)C[C@@H]2NC(=O)C1(c2ccc3c(c2)OC(F)(F)O3)CC1	cell-free assay		competition with immobilised ligand	1 µM	remaining binding	100%
COc1cc2ncnc(Nc3ccc(F)c(Cl)c3)c2cc1OCCCN1CCOCC1	cell-free assay			0.5 µM	remaining signal	104%
CC(C)(C)c1nc2c(s1)c1nc(N)ncc1c1ccc(NS(=O)(=O)c3c(F)cccc3F)c(F)c12	enzyme activity	inhibitor	radiometric	1 µM	remaining activity	93%
CS(=O)(=O)N1CCCC(NC(=O)[C@H](CCC2CCCCC2)NC(=O)c2ccc(CNC(=O)c3cnc4ccccn34)cc2)C1 (stereo partly shown)	cell-free assay		competition with immobilised ligand	0.1 µM	remaining binding	82%
Oc1ccc(-c2nc(-c3ccncc3)c(-c3ccc(F)cc3)[nH]2)cc1	cell-free assay			0.5 µM	remaining signal	97.3%
Cc1cc(NC(=O)c2cccc3cc(-c4cccc5[nH]nc(N)c45)ccc23)ccc1F	enzyme activity	inhibitor		0.1 µM	activity vs control	94%
COc1cc2ncnc(Nc3ccc(Oc4ccccc4)cc3C)c2cc1OC	enzyme activity	inhibitor		1 µM	inhibition	4%
C=CC(=O)Nc1cc(Nc2nccc(Nc3cc(Cl)c(F)cc3C(C)(C)O)n2)c(OC)cc1N1CC[C@@H](N(C)C)C1	enzyme activity	inhibitor		1 µM	inhibition	-9%
O=C(CSc1nc2nccnc2c(=O)n1CCc1ccccc1)Nc1nccs1	enzyme activity	inhibitor		10 µM	inhibition	19%
Nc1cnc(N2CCc3cc(S(=O)(=O)Nc4c(F)cc(Cl)cc4F)cc(N4CCCC4=O)c32)nc1	cell-free assay		competition with immobilised ligand	1 µM	remaining binding	89%
CC/C(=N\NC(=O)NCc1cccc(O)c1)c1ccc(O)c(C)c1O	enzyme activity	inhibitor		0.1 µM	inhibition	-6.4%
